Experimental data reported in ChEMBL document CHEMBL5653624 (Biochem Pharmacol, 2016).
Active and inactive are the calls of the source. The rule behind the calls is not given here.

Experiments:
[1] = biological target: Histone deacetylase 1 (Mus musculus) (UniProt O09106); assay: Effect on HDAC1 nuclear localization in LPS/IFNgamma-stimulated mouse RAW264.7 cells preincubated for 20 hrs followed by LPS/IFNgamma stimulation and measured after 1 hr by Western blot analysis; format: cell-based
How it was run: (§1)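 RAW 264.7 cells treated for 20 h, then 1 h LPS/IFNγ, and fractionated into nuclear and cytosolic parts. Fractions immunoblotted, with PARP-1 and β-actin as internal controls. Densitometry with vehicle control set at 100%. Mean ± SD of 3–4 independent experiments.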

HBE [2] = assay: Antiinflammatory activity in HBE cells assessed as effect on LPS/IFNgamma-induced IL-10 gene expression at 2 uM […] by RT-qPCR analysis; format: functional, cell-based; settings: Homo sapiens
How it was run: (§2)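 HBE cells (passage 73–103) or immortalized hASM cells (2–3 donors, passage 27–35), serum-starved. Then 2 μM RGFP966 for 20 h, with LPS/IFNγ for the last 4 h. Total RNA isolated; RT-qPCR by 2−ΔΔCt, fold change versus LPS/IFNγ control. Mean ± SD of 3–5 independent experiments.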

HASMC [3] = assay: Antiinflammatory activity in HASMC cells assessed as effect on LPS/IFNgamma-induced TNFalpha gene expression at 2 uM […] and measured after 4 hrs by RT-qPCR analysis; format: functional, cell-based; settings: Homo sapiens; how it was run: as §2
Lung [4] = assay: Antiinflammatory activity in C57bl/6 mouse precision-cut lung slices assessed as down regulation of LPS/IFNgamma-induced iNOS gene expression at 1 to 10 uM preincubated for 20 hrs followed by LPS/IFNgamma stimulation and measured after 4 hrs by RT-qPCR analysis; format: functional, tissue-based; settings: dose 1-10 µM, time 24.0 hrs
How it was run: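 PCLS, 250 μm thick, cut from agarose-filled lungs of male C57bl/6 mice (24–28 g, 8–10 weeks). Three slices per well at 37 °C, 5% CO2. Slices received RGFP966 at 1 and 10 μM final for 20 h, with 10 ng/ml LPS and 10 ng/ml IFNγ stimulation. RNA isolated; RT-qPCR fold change versus LPS/IFNγ control by 2−ΔΔCt. Mean ± SD, n = 3–5.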

RAW264.7 [5] = assay: Antiinflammatory activity in LPS/IFNgamma-stimulated mouse RAW264.7 cells assessed as reduction in HDAC2 expression preincubated for 20 hrs followed by LPS/IFNgamma stimulation and measured after 4 hrs by Western blot analysis; format: functional, cell-based; settings: time 24.0 hrs
How it was run: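 RAW 264.7 cells were LPS/IFNγ-stimulated after inhibitor exposure, then lysed in Hepes/Triton buffer containing DTT, butyrate and protease inhibitors, freeze-thawed and cleared. Immunoblot with milk blocking and overnight primary antibody at 4 °C. Densitometry normalized to β-actin, LPS/IFNγ control set at 100%. Mean ± SD of 4 independent experiments.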

RAW264.7 [6] = assay: Antiinflammatory activity in LPS/IFNgamma-stimulated mouse RAW264.7 cells assessed as effect on HDAC2 mRNA expression preincubated for 20 hrs followed by LPS/IFNgamma stimulation and measured after 4 hrs by RT-qPCR analysis; format: functional, cell-based; settings: time 24.0 hrs
Lung [7] = assay: Antiinflammatory activity in C57bl/6 mouse precision-cut lung slices assessed as effect on LPS/IFNgamma-induced HDAC3 gene expression at 1 to 10 uM preincubated for 20 hrs followed by LPS/IFNgamma stimulation and measured after 4 hrs by RT-qPCR analysis; format: functional, tissue-based; settings: dose 1-10 µM, time 24.0 hrs
RAW264.7 [8] = assay: Antiinflammatory activity in LPS/IFNgamma-stimulated mouse RAW264.7 cells assessed as effect on IkappaBalpha expression preincubated for 20 hrs followed by LPS/IFNgamma stimulation and measured after 4 hrs by Western blot analysis; format: functional, cell-based; settings: time 24.0 hrs
HBE [9] = assay: Antiinflammatory activity in HBE cells assessed as effect on LPS/IFNgamma-induced IL-1beta gene expression at 2 uM […] by RT-qPCR analysis; format: functional, cell-based; settings: Homo sapiens; how it was run: as §2
[10] = biological target: T1, Histone deacetylase 3 (Mus musculus) (UniProt O88895); assay: Inhibition of HDAC3 in mouse RAW264.7 cells assessed as effect on histone H3 acetylation measured after 20 hrs by Western blot analysis; format: cell-based
T1 sequence (whole entry): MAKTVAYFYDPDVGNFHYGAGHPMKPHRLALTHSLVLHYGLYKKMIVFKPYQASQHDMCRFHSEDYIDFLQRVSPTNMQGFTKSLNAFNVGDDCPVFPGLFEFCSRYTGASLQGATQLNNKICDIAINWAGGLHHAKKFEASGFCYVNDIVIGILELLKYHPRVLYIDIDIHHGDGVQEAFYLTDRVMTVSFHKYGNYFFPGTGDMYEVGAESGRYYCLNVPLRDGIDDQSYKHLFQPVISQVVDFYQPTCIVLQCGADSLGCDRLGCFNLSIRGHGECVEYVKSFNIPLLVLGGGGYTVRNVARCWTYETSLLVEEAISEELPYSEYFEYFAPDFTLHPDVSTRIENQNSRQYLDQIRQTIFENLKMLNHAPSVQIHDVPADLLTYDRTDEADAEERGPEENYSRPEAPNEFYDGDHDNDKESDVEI
How it was run: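 Histones extracted from RAW 264.7 cells after 20 h inhibitor treatment, protein quantified by micro BCA (BSA standard), and H3 and H4 acetylation assessed by Western blot versus vehicle-treated cells.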

RAW264.7 [11] = assay: Antiinflammatory activity in LPS/IFNgamma-stimulated mouse RAW264.7 cells assessed as effect on HDAC1 mRNA expression preincubated for 20 hrs followed by LPS/IFNgamma stimulation and measured after 4 hrs by RT-qPCR analysis; format: functional, cell-based; settings: time 24.0 hrs
Lung [12] = assay: Antiinflammatory activity in C57bl/6 mouse precision-cut lung slices assessed as effect on LPS/IFNgamma-induced HDAC2 gene expression at 1 to 10 uM preincubated for 20 hrs followed by LPS/IFNgamma stimulation and measured after 4 hrs by RT-qPCR analysis; format: functional, tissue-based; settings: dose 1-10 µM, time 24.0 hrs
[13] = biological target: Histone deacetylase 2 (Mus musculus) (UniProt P70288); assay: Effect on HDAC2 nuclear localization in LPS/IFNgamma-stimulated mouse RAW264.7 cells preincubated for 20 hrs followed by LPS/IFNgamma stimulation and measured after 1 hr by Western blot analysis; format: cell-based; how it was run: as §1
Histone deacetylase 2 (Mus musculus), sequence (P70288 whole entry): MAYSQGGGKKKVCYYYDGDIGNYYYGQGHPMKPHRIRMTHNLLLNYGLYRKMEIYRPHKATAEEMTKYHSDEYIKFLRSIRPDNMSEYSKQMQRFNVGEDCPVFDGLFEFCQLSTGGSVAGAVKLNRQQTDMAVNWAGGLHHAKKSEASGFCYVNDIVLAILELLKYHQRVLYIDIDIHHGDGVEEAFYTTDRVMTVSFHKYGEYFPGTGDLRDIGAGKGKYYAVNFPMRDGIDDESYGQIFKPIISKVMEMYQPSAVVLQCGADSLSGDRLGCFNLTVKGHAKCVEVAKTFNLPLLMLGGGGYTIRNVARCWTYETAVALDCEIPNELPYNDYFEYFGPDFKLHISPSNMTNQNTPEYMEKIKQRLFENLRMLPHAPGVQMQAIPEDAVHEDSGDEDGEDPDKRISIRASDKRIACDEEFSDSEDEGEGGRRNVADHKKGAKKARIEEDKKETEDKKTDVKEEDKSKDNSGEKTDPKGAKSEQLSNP

[14] = Cytotoxicity against HBE cells assessed as reduction in cell viability at 2 uM measured after 20 hrs by MTS assay; format: toxicity, cell-based; settings: human
How it was run: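 MTS viability assay. RAW 264.7 cells seeded at 25,000 cells/cm2; HBE and hASM cells at 70% confluency and serum-starved for 24 h. Exposure for 20 h with LPS/IFNγ stimulation. MTS reagent added for 1 h at 37 °C in the dark, absorbance read at 490 nm. LPS/IFNγ-stimulated cells without inhibitor set at 100%.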

HASMC [15] = assay: Antiinflammatory activity in HASMC cells assessed as effect on LPS/IFNgamma-induced iNOS gene expression at 2 uM […] and measured after 4 hrs by RT-qPCR analysis; format: functional, cell-based; settings: Homo sapiens; how it was run: as §2
[16] = biological target: Histone deacetylase 1 (Mus musculus) (UniProt O09106); assay: Effect on HDAC1 nuclear localization in LPS/IFNgamma-stimulated mouse RAW264.7 cells preincubated for 20 hrs followed by LPS/IFNgamma stimulation and measured after 1 hr by Hoechst staining based confocal laser scanning microscopy; format: cell-based
How it was run: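 RAW 264.7 cells at 20,000 cells/cm2 received 1 μM RGFP966 for 20 h, then 1 h LPS/IFNγ. Fixed in 4% formaldehyde, permeabilized with 0.25% Triton X-100, blocked with 5% BSA. Primary antibodies 2 h at 4 °C, AlexaFluor secondaries 1 h, Hoechst nuclear stain. Confocal imaging at 630×; 4 independent experiments.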

Histone deacetylase 1 (Mus musculus), sequence (O09106 whole entry): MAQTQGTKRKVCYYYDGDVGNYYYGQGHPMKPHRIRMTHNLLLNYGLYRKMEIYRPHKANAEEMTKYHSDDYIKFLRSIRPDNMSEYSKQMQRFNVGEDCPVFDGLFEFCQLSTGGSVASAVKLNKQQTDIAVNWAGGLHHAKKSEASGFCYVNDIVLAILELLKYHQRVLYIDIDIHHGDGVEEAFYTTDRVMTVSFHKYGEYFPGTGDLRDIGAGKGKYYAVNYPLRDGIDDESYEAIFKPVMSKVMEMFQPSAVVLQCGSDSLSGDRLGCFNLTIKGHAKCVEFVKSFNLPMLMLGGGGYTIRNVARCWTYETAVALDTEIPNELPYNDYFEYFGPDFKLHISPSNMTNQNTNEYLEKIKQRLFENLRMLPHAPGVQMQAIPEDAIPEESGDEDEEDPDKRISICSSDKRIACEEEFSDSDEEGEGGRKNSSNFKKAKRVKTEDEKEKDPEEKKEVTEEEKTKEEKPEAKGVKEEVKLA

Q: Which results are given for `Nc1cc(F)ccc1NC(=O)/C=C/c1cnn(C/C=C/c2ccccc2)c1`?
A: Activity [1]: inactive; Activity (HBE [2]): inactive; Activity (HASMC [3]): inactive; Activity (Lung [4]): Active; Activity (RAW264.7 [5]): Active; Activity (RAW264.7 [6]): inactive; Activity (Lung [7]): inactive; Activity (RAW264.7 [8]): inactive; Activity (HBE [9]): inactive; inhibition [10]: inactive; Activity (RAW264.7 [11]): inactive; Activity (Lung [12]): inactive; Activity [13]: inactive; Activity [14]: Non-Toxic; Activity (HASMC [15]): inactive; Activity [16]: inactive
